Rows were chosen to be rich in hits. Some 2.7% of all compounds tested hit in one or more screens of this group.
Rpn11 block: inhibitors of human proteasome Rpn11; human 26S proteasome, Ub4-pepOG fluorescence polarization; 20S core pre-blocked with epoxomicin; inhibition, % at 20 µM; actives 0.59% (n = 360,000);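 active = inhibition at 20 µM, scaled to each plate's controls, above about 33%, limit read from the data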
TPT1 inh: blocks Candida albicans tRNA 2'-phosphotransferase | AID 1962 | inhibition, % at 5 µM | recombinant caTPT1, FP RNA substrate dephosphorylation | actives 0.81% (n = 300,000);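 active = inhibition above the mean of all tested compounds plus 3 SD, set per screening campaign, cut at about 24% in these data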
PP1 counter: counter-screen for PP5 inhibitors: inhibitors of human PP1-alpha; P62136; purified PP1alpha, OMFP fluorescence; inhibition, % at 6.7 µM; actives 0.9% (n = 320,000); AID 2235;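 active = inhibition above the mean inhibition of all tested compounds plus 3 SD, computed separately for each screening campaign, cut at about 15% in these data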
CSN inh: blocks human CSN-mediated cullin deneddylation; inhibition, % at 12.5 µM; actives 0.38% (n = 360,000); Purified CSN, SCF-Nedd8-OG deneddylation, fluorescence polarization; AID 651999; Q92905;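 active = pattern-corrected inhibition above about 35%, with an unprinted fluorescence ratio check between 0.5 and 1.5, limit read from the data, passing the limit was not always enough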
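Assay system: HEK293T-derived human Csn5 enzyme; quantity: 0.24 nM enzyme; medium: Tris/NaCl/DTT buffer, pH 7.5; also added: substrate SCFSkp2-Nedd8OG, 10 nM; doses: 12.5 µM compound; schedule: 90 min reaction at room temperature; signal: FP; read-out: % inhibition of substrate cleavage by Csn5; benchmarks: substrate-only high control, full reaction low control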
HNF4A DNA FP: change in binding of human HNF4 alpha to DNA | HNF4a-FITC DNA binding, fluorescence polarization, 1 h | activity change, % at 10 µM | AID 1224865 | actives 0.3% (n = 360,000) | P41235; in the data active = activity change above about 30%, passing the limit was not always enough
Target sequence (P41235 whole entry, looked up): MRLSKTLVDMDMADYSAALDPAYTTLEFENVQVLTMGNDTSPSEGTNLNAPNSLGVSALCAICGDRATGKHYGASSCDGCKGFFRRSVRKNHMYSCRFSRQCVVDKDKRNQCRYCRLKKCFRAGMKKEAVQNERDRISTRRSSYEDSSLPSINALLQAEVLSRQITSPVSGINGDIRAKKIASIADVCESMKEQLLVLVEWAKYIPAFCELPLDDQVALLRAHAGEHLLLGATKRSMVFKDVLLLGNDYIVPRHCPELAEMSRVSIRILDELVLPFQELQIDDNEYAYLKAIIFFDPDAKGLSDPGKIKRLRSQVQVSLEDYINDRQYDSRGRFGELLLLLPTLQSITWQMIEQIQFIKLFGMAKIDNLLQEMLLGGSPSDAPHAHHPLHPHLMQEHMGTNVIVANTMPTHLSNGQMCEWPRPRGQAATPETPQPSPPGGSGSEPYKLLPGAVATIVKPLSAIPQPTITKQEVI
NadD block: blocks S. aureus nicotinate mononucleotide adenylyltransferase | purified NadD enzyme, colorimetric absorbance read-out | actives 0.78% (n = 360,000) | inhibition, % at 20 µM; in the data active = inhibition above about 26%
caTPT1 confirm: confirmation of Candida albicans TPT1 inhibitors | shares compounds with TPT1 inh | recombinant caTPT1, fluorescence polarization, RNase T1 coupled | inhibition, % at 5 µM | actives 74% (n = 2,400) | AID 2149;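 active = inhibition above the primary screen limit, the mean inhibition of all tested compounds plus 3 SD, cut at about 25% in these data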
RNase T1 inh: blocks Aspergillus oryzae RNase T1, a TPT1 counter-screen | inhibition, % at 5 µM | AID 2153 | RNase T1 cleavage, fluorescence polarization, 1536-well | shares compounds with TPT1 inh | actives 83% (n = 2,400);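 active = inhibition above the solvent-only control well mean plus 3 SD, limit set per screening run, cut at about 23% in these data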;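 note: inhibitors block cleavage so intact labeled substrate keeps polarization high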
Target sequence (P00651 whole entry, looked up): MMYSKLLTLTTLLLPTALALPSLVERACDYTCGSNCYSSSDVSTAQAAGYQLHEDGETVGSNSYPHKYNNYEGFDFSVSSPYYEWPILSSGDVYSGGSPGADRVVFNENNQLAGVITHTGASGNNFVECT
PP1 confirm: confirmation of human PP1 phosphatase inhibitors; actives 52% (n = 1,900); inhibition, % at 6.7 µM; AID 2358; purified PP1alpha, OMFP substrate fluorescence; shares compounds with PP1 counter;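 active = mean PP1 inhibition above a set limit taken from the earlier primary screen, cut at about 15% in these data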
PP5 counter: PP5 phosphatase inhibition, counter-screen for PP1 inhibitors. shares compounds with PP1 counter. inhibition, % at 6.7 µM. actives 4% (n = 1,900). purified PP5c, OMFP fluorescence. AID 2360;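 active = mean PP5 inhibition over triplicate wells above about 9.5% taken from the earlier PP1 screen, limit read from the data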
Rpn11 inh conf: Rpn11 inhibition confirmation, single concentration; purified human 26S proteasome, Ub4-pepOG fluorescence polarization; proteasome pretreated with epoxomicin; actives 29% (n = 1,900); inhibition, % at 20 µM; shares compounds with Rpn11 block
MMP-2 inh: blocks human MMP-2, flagging nonselective RPN11 hits; shares compounds with Rpn11 block; recombinant MMP-2, FRET peptide cleavage fluorescence; inhibition, % at 20 µM; actives 4% (n = 1,900);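 note: human MMP-2 activated beforehand with APMA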
Thrombin FP: blocks bovine thrombin, flagging nonselective RPN11 hits; inhibition, % at 20 µM; actives 13% (n = 1,900); AID 602333; bovine thrombin cleavage of Ub4-pepOG, fluorescence polarization; shares compounds with Rpn11 block;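 active = mean inhibition at least 40% at 20 µM, or signal 3 deviations below plate average, so some actives read negative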
Each line names hits and unclear results; the compound was inactive in the other large screens (follow-up assays come after a bar, where shown). Cut-off read from the data, not from the text of the source, unless noted: active = inhibition above about 40%; inactive = the rest.

CC(=NNC(=O)C(C)SC(C)C(=O)NN=C(C)c1cccnc1)c1cccnc1 (centres undefined)	none (no result: TPT1 inh, PP1 counter)
Cc1cccc(CCNS(=O)(=O)c2ccc3c(c2)NC(=O)CS3)c1	none
OC(Cc1cccc(Br)c1)c1ncc(-c2ccccc2C(F)(F)F)[nH]1 (centres undefined)	none (no result: TPT1 inh, PP1 counter)
CN(C)S(=O)(=O)c1cccc(-c2nn(-c3ccccc3)cc2/C=C2\SC(=S)NC2=O)c1	Rpn11 block 86.5, TPT1 inh 74.7, PP1 counter 16.6, HNF4A DNA FP 58.5 | caTPT1 confirm inactive | RNase T1 inh 32.9 | Rpn11 inh conf inactive | MMP-2 inh inactive | Thrombin FP inactive
Cc1cc(N=Nc2ccccc2C(=O)O)c(C)c(C)c1O	Rpn11 block 92, TPT1 inh 41, HNF4A DNA FP 32 | caTPT1 confirm 42 | RNase T1 inh 60 | Rpn11 inh conf 69 | MMP-2 inh inactive | Thrombin FP 48
COC(=O)c1ccc(N2NC(=O)/C(=C/c3cc(OC)c(O)c(OC)c3)C2=O)cc1	Rpn11 block 53.9, TPT1 inh 102.9 | caTPT1 confirm 99.0 | RNase T1 inh 121.2 | Rpn11 inh conf 62.4 | MMP-2 inh inactive | Thrombin FP inactive
O=[N+]([O-])c1ccc(N/N=C/c2ccc[nH]2)cc1	Rpn11 block 67, TPT1 inh 64 | caTPT1 confirm 65 | RNase T1 inh 76 | Rpn11 inh conf 51 | MMP-2 inh inactive | Thrombin FP inactive
O=C1OCC/C1=C\NCCCCCCCCN/C=C1\CCOC1=O	none (no result: TPT1 inh, PP1 counter)
N=C1/C(=C/c2ccc(-c3cccc(C(=O)O)c3)o2)C(=O)N=C2SC=C(c3ccccc3)N12	Rpn11 block 132, TPT1 inh 74, PP1 counter 72, CSN inh 77, NadD block 61 | caTPT1 confirm 84 | RNase T1 inh 92 | PP1 confirm 44 | PP5 counter inactive | Rpn11 inh conf 152 | MMP-2 inh inactive | Thrombin FP 51
CNC(=O)c1sc(N2N=C3/C(=C/c4ccccc4)CCCC3C2c2ccccc2)nc1C (centres undefined)	Rpn11 block 44.1, TPT1 inh 28.0 | caTPT1 confirm 44.0 | RNase T1 inh 52.5 | Rpn11 inh conf inactive | MMP-2 inh inactive | Thrombin FP inactive
CCCCCC/C(C)=C1/SC(=S)NC1=O	Rpn11 block 48, TPT1 inh 51 | caTPT1 confirm inactive | RNase T1 inh inactive | Rpn11 inh conf inactive | MMP-2 inh inactive | Thrombin FP inactive
COc1cccc(NC2=Nc3cccc4cccc2c34)c1	Rpn11 block 45, TPT1 inh 25 | caTPT1 confirm 35 | RNase T1 inh 44 | Rpn11 inh conf 44 | MMP-2 inh inactive | Thrombin FP inactive
O=C(OCC(=O)N1CCCC1)c1ccc(S(=O)(=O)N2CCOCC2)cc1	none
CN(C)S(=O)(=O)c1ccc(N2CCCC2)c(C(=O)NNC(=O)COc2cccc(F)c2)c1	none (no result: TPT1 inh)
O=C(Nc1nccs1)c1ccc(-c2ccc([N+](=O)[O-])cc2)o1	Rpn11 block 73.2, TPT1 inh 36.9, PP1 counter 18.3 | caTPT1 confirm 34.2 | RNase T1 inh 48.4 | PP1 confirm 23.1 | PP5 counter inactive | Rpn11 inh conf inactive | MMP-2 inh inactive | Thrombin FP active
C=CCN(Cc1ccc(Cl)s1)C(=O)c1ccc(F)c(S(=O)(=O)N2CCOCC2)c1	none (no result: TPT1 inh, PP1 counter)
Cn1c(N)c(C(=O)COC(=O)c2cc(C(F)(F)F)nc3ccccc23)c(=O)n(Cc2ccccc2)c1=O	none (no result: Rpn11 block, CSN inh, HNF4A DNA FP, NadD block)
Cc1cc(O)c(C(C)C)cc1N=Cc1ccccc1[N+](=O)[O-]	none (no result: TPT1 inh, PP1 counter)
COC(=O)Cc1c(OC)ccn(CCc2c[nH]c3ccccc23)c1=O	none
O=C(c1ccccc1O)N1CCOCC1	none
C(=N\NC1=Nc2cccc3cccc1c23)/c1cccnc1	Rpn11 block 70, TPT1 inh 26, HNF4A DNA FP 40 | caTPT1 confirm 41 | RNase T1 inh 56 | Rpn11 inh conf 40 | MMP-2 inh inactive | Thrombin FP inactive
CSc1nsc(/C=C/Nc2ccc(F)cc2F)c1C#N	Rpn11 block 55, TPT1 inh 54, HNF4A DNA FP 42 | caTPT1 confirm 72 | RNase T1 inh 89 | Rpn11 inh conf inactive | MMP-2 inh inactive | Thrombin FP inactive
CCc1ccc(NC(=O)c2cc(S(=O)(=O)N3CCCC3)ccc2F)cc1	none (no result: TPT1 inh, PP1 counter)
COc1ccc(S(=O)(=O)NCc2cccnc2)cc1	none
CC[n+]1ccc(/C=C2\Sc3ccccc3N2CCCS(=O)(=O)[O-])c2ccccc21	Rpn11 block 33, TPT1 inh 31 | caTPT1 confirm inactive | RNase T1 inh inactive | Rpn11 inh conf inactive | MMP-2 inh inactive | Thrombin FP inactive
CC(C)C[C@H]1CN([C@@H](Cc2ccc(O)cc2)CN2CCC[C@H]2CN2C(=O)C(=O)NC[C@@H]2Cc2ccc(O)cc2)C(=O)C(=O)N1CCc1ccccc1	none (no result: Rpn11 block, TPT1 inh, PP1 counter)
COc1cc(SC#N)ccc1N=Cc1c(C)[nH]n(-c2ccc(C)c(C)c2)c1=O	Rpn11 block 44, TPT1 inh 30 | caTPT1 confirm 62 | RNase T1 inh 67 | Rpn11 inh conf inactive | MMP-2 inh inactive | Thrombin FP inactive
COCCN=c1scc(-c2cc(OC)c(OC)c(OC)c2)n1/N=C/c1c(C)[nH]c2ccccc12	Rpn11 block 112, TPT1 inh 44 | caTPT1 confirm 60 | RNase T1 inh 71 | Rpn11 inh conf 56 | MMP-2 inh inactive | Thrombin FP inactive
CC(C)N1CCc2c(sc(NC(=O)c3cc(-c4cccs4)nc4ccccc34)c2C(N)=O)C1	Rpn11 block 57, TPT1 inh 44, CSN inh 107 | caTPT1 confirm inactive | RNase T1 inh 22 | Rpn11 inh conf 128 | MMP-2 inh inactive | Thrombin FP 56
CC[n+]1c(/C=C/Nc2ccccc2)oc2ccc(OC)cc21	Rpn11 block 57, TPT1 inh 86 | caTPT1 confirm 95 | RNase T1 inh 101 | Rpn11 inh conf 45 | MMP-2 inh inactive | Thrombin FP inactive
COC(=O)[C@@]12CCCN1[C@H](c1ccc(-c3ccc(OC)cc3)cc1)[C@@H]1C(=O)N(C)C(=O)[C@@H]12	none

From PubChem
